# Laboratory results reported in ChEMBL document CHEMBL1151693, “Design, synthesis, and pharmacological evaluation of N-bicyclo-5-chloro-1H-indole-2-carboxamide derivatives as potent glycogen phosphorylase inhibitors” (Bioorg Med Chem, 2008).
# Tests used:
# [1] = target: T1, Glycogen phosphorylase, liver form (Homo sapiens, UniProt P06737); experiment: Inhibition of active form of human liver glycogen phosphorylase
# T1 sequence (P06737 whole entry): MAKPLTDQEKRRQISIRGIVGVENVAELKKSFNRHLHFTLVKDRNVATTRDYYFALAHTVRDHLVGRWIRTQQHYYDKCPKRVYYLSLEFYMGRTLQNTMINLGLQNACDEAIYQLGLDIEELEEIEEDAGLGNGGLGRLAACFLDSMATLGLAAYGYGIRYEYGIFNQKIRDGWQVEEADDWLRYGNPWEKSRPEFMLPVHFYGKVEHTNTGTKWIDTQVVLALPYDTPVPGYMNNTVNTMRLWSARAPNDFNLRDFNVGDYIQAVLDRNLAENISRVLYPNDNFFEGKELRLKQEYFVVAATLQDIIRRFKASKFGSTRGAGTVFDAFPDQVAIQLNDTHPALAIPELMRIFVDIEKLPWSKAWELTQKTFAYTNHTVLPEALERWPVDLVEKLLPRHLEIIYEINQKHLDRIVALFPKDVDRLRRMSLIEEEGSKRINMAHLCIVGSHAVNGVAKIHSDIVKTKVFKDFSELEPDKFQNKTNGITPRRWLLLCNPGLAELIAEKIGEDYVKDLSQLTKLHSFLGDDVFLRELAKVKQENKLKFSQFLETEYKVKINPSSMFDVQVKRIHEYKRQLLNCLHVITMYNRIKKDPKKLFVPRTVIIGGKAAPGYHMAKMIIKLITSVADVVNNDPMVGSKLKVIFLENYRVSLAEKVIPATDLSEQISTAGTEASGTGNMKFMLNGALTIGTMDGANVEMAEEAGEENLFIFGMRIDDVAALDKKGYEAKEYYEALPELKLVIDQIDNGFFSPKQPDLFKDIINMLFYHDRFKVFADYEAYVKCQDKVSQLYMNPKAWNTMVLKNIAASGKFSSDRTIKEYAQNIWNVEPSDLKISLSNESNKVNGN
# [2] = AUC (0 to infinity) in Sprague-Dawley rat at 3 mg/kg, po; format: ADME, organism-based; set-up: time infinity, dose 3 mg/kg, route oral; details: plasma
# Method in brief: (§1)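 Pharmacokinetics were determined in male SD rats after intravenous or oral administration.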
# Mus musculus [3] = experiment: Hypoglycemic activity in db/db mouse assessed as reduction of plasma glucose at 3 mg/kg, po after 2 hrs relative to control; format: functional; set-up: scale not given: the % may be the effect or the level left
# Method in brief: (§2)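 Diabetic db/db mice were dosed orally. Plasma glucose was measured 2 h post-dose in drug-treated and vehicle-treated control animals. Activity is the percent decrease in plasma glucose versus the vehicle controls. Significance versus control was tested by Dunnett's test or Student's t-test.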
# [4] = Cmax in Sprague-Dawley rat at 3 mg/kg, po; format: ADME, organism-based; set-up: dose 3 mg/kg, route oral; details: in vivo; method in brief: as §1
# Mus musculus [5] = experiment: Hypoglycemic activity in db/db mouse assessed as reduction of plasma glucose at 10 mg/kg, po after 2 hrs relative to control; format: functional; set-up: scale not given: the % may be the effect or the level left; method in brief: as §2
# [6] = Oral bioavailability in Sprague-Dawley rat at 3 mg/kg; format: ADME, organism-based; details: in vivo; method in brief: as §1
# [7] = AUC (0 to infinity) in Sprague-Dawley rat at 1 mg/kg, iv; format: ADME, organism-based; set-up: time infinity, dose 1 mg/kg, route intravenous; details: plasma; method in brief: as §1
# [8] = Total clearance in Sprague-Dawley rat at 1 mg/kg, iv; format: ADME, organism-based; set-up: dose 1 mg/kg, route intravenous; details: in vivo; method in brief: as §1
# [9] = Tmax in Sprague-Dawley rat at 3 mg/kg, po; format: ADME, organism-based; set-up: dose 3 mg/kg, route oral; details: in vivo; method in brief: as §1
# [10] = Half life in Sprague-Dawley rat at 1 mg/kg, iv; format: ADME, organism-based; set-up: dose 1 mg/kg, route intravenous; details: in vivo; method in brief: as §1
# [11] = Volume of distribution in Sprague-Dawley rat at 1 mg/kg, iv; format: ADME, organism-based; set-up: dose 1 mg/kg, route intravenous; details: in vivo; method in brief: as §1
# Hepatocyte = experiment: Inhibition of glucagon-induced glucose output in cultured rat primary hepatocytes; format: functional, cell-based
# Mus musculus [12] = experiment: Hypoglycemic activity in db/db mouse assessed as reduction of plasma glucose at 30 mg/kg, po after 2 hrs relative to control; format: functional; set-up: scale not given: the % may be the effect or the level left; method in brief: as §2
smiles,measurement,setting,value
O=C(Nc1ccc2c(c1F)CCC(F)(F)C2O)c1cc2cc(Cl)ccc2[nH]1 (configuration not stated),IC50,[1],48 nM
O=C(Nc1c(F)cc2c(c1F)CCC(F)(F)C2O)c1cc2cc(Cl)ccc2[nH]1 (configuration not stated),IC50,[1],36 nM
O=C(Nc1c(F)cc2c(c1F)CCC(F)(F)[C@@H]2O)c1cc2cc(Cl)ccc2[nH]1,AUC(0-inf),[2],2780 ng·h/mL
same,Activity,Mus musculus [3],14%
same,Cmax,[4],785 ng/mL
same,Activity,Mus musculus [5],26%
same,bioavailability,[6],100%
same,AUC(0-inf),[7],930 ng·h/mL
same,clearance,[8],17.9 mL/min/kg
same,Tmax,[9],0.5 h
same,half-life,[10],12 h
same,IC50,[1],20 nM
same,Vd,[11],18.1 L/kg
same,IC50,Hepatocyte,690 nM
CC1(C)CCc2cc(NC(=O)c3cc4cc(Cl)ccc4[nH]3)ccc2C1O (configuration not stated),IC50,[1],> 10000 nM
O=C(Nc1c(F)cc2c(c1F)CCC(F)(F)[C@H]2O)c1cc2cc(Cl)ccc2[nH]1,IC50,[1],160 nM
O=C(N[C@@H](Cc1ccc(F)cc1)C(=O)N1CCC(O)CC1)c1cc2cc(Cl)ccc2[nH]1,Activity,Mus musculus [12],24%
